For 18 compounds, MIC results are on record in ChEMBL document CHEMBL1153639, “A facile synthesis and antimycobacterial evaluation of novel spiro-pyrido-pyrrolizines and pyrrolidines” (2009).

Assay [1] relates to Mycobacterium tuberculosis. Kind of assay: Antimycobacterial against Mycobacterium tuberculosis H37Rv by agar dilution method. It is filed as functional. In short, it runs like this:
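MIC read by agar dilution against M. tuberculosis H37Rv, run in triplicate.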

Assay [2] has as its system Mycolicibacterium smegmatis. Kind of assay: Antimycobacterial against Mycobacterium smegmatis MC2 by agar dilution method. The assay is classed as functional. In short, it runs like this: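 MIC read by agar dilution, run in triplicate against M. smegmatis MC², screened in parallel with M. tuberculosis and an MDR-TB clinical isolate.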
(Agar dilution tests growth on a series of plates holding different concentrations.)

Values after ≈ are worked out from the molar mass of the structure shown.

In the case of `COc1ccc([C@H]2[C@H](c3ccccc3)N[C@@]3(C(=O)Nc4ccccc43)[C@@]23CN(C)CCC3=O)cc1`, the figures for the minimal inhibitory concentration (MIC) in assay [1] and in assay [2] were 26.7 µM (≈ 12.5 µg/mL) and 53.5 µM (≈ 25 µg/mL), respectively.

Turning to `Cc1ccc([C@H]2[C@@H]3CCCN3[C@@]3(C(=O)Nc4ccccc43)[C@@]23CN(C)CCC3=O)cc1`, the MIC in assay [1] amounted to 7.53 µM (≈ 3.13 µg/mL); in assay [2] it was 15 µM (≈ 6.25 µg/mL).

Turning to `COc1ccc([C@H]2[C@@H]3CCCN3[C@@]3(C(=O)Nc4ccccc43)[C@@]23CN(C)CCC3=O)cc1`, the MIC in assay [1] amounted to 14.5 µM (≈ 6.25 µg/mL); in assay [2], 57.9 µM (≈ 25 µg/mL).

On to `COc1ccc([C@H]2CN(C)[C@@]3(C(=O)Nc4ccccc43)[C@@]23CN(C)CCC3=O)cc1`, for which the values for the minimal inhibitory concentration (MIC) in assay [1] and in assay [2] were 30.8 µM (≈ 12.5 µg/mL) and 61.6 µM (≈ 25 µg/mL), respectively.

On to `CN1CCC(=O)[C@]2(C1)[C@@H](c1cccc(F)c1)[C@H](c1ccccc1)N[C@@]21C(=O)Nc2ccccc21`, for which the MIC in assay [1] came out at 6.87 µM (≈ 3.13 µg/mL); in assay [2] it was 54.9 µM (≈ 25 µg/mL).

`Cc1ccc([C@H]2CN(C)[C@@]3(C(=O)Nc4ccccc43)[C@@]23CN(C)CCC3=O)cc1`: the figures for the MIC in assay [1] and in assay [2] were 16.1 µM (≈ 6.25 µg/mL) and 32.1 µM (≈ 12.5 µg/mL), respectively.

As to `CN1CCC(=O)[C@]2(C1)[C@@H](c1ccc(Cl)cc1Cl)[C@H](c1ccccc1)N[C@@]21C(=O)Nc2ccccc21`, the MIC in assay [1] is 12.3 µM (≈ 6.25 µg/mL); in assay [2], 98.7 µM (≈ 50 µg/mL).

For `CN1CCC(=O)[C@]2(C1)[C@@H](c1ccccc1Cl)CN(C)[C@@]21C(=O)Nc2ccccc21`, the minimal inhibitory concentration (MIC) in assay [1] came out at 7.64 µM (≈ 3.13 µg/mL); in assay [2], 30.5 µM (≈ 12.5 µg/mL).

As to `CN1CCC(=O)[C@]2(C1)[C@@H](c1ccc(Cl)cc1Cl)[C@@H]1CCCN1[C@@]21C(=O)Nc2ccccc21`, the MIC worked out at 3.32 µM (≈ 1.56 µg/mL) in assay [1] and 53.1 µM (≈ 25 µg/mL) in assay [2].

Consider `CN1CCC(=O)[C@]2(C1)[C@@H](c1cccc(F)c1)CN(C)[C@@]21C(=O)Nc2ccccc21`, for which the MIC in assay [1] stood at 7.95 µM (≈ 3.13 µg/mL); in assay [2] it was 63.5 µM (≈ 25 µg/mL).

Regarding `CN1CCC(=O)[C@]2(C1)[C@@H](c1ccc(Cl)cc1Cl)CN(C)[C@@]21C(=O)Nc2ccccc21`, the MIC turned out to be 1.76 µM (≈ 0.782 µg/mL) in assay [1] and 56.3 µM (≈ 25 µg/mL) in assay [2].

Consider `Cc1ccc([C@H]2[C@H](c3ccccc3)N[C@@]3(C(=O)Nc4ccccc43)[C@@]23CN(C)CCC3=O)cc1`, for which the figures for the MIC in assay [1] and in assay [2] were 27.7 µM (≈ 12.5 µg/mL) and 111 µM (≈ 50 µg/mL), respectively.

For the compound `CN1CCC(=O)[C@]2(C1)[C@@H](c1ccccc1Cl)[C@@H]1CCCN1[C@@]21C(=O)Nc2ccccc21`, the MIC stood at 3.58 µM (≈ 1.56 µg/mL) in assay [1] and 28.7 µM (≈ 12.5 µg/mL) in assay [2].

`CN1CCC(=O)[C@]2(C1)[C@@H](c1cccc(F)c1)[C@@H]1CCCN1[C@@]21C(=O)Nc2ccccc21`: the minimal inhibitory concentration (MIC) in assay [1] amounted to 7.46 µM (≈ 3.13 µg/mL); in assay [2], 29.8 µM (≈ 12.5 µg/mL).

For the compound `CN1CCC(=O)[C@]2(C1)[C@@H](c1ccccc1Cl)[C@H](c1ccccc1)N[C@@]21C(=O)Nc2ccccc21`, the values for the minimal inhibitory concentration (MIC) in assay [1] and in assay [2] were 13.2 µM (≈ 6.25 µg/mL) and 53 µM (≈ 25 µg/mL), respectively.

In the case of `CC[C@@H](CO)NCCN[C@@H](CC)CO` [ETHAMBUTOL], the figures for the MIC in assay [1] and in assay [2] were 7.64 µM (≈ 1.56 µg/mL) and 122 µM (≈ 25 µg/mL), respectively.

As to `NNC(=O)c1ccncc1` [ISONIAZID], the MIC was 0.39 µM (≈ 0.0535 µg/mL) in assay [1] and 45.6 µM (≈ 6.25 µg/mL) in assay [2].

Turning to `NC(=O)c1cnccn1` [PYRAZINAMIDE], the minimum inhibitory concentration (MIC) in assay [1] turned out to be 50.8 µM (≈ 6.25 µg/mL); in assay [2], 406 µM (≈ 50 µg/mL).

One may read the MIC as the lowest concentration that inhibits growth of the organism. Higher therefore signals weaker potency.
